# Active and inactive are the calls of the source. The calls are words filed in the database; no cut-off is given here.
# Legend:
# [1] = target: Dual specificity tyrosine-phosphorylation-regulated kinase 1A (Rattus norvegicus, UniProt Q63470); experiment: Inhibition of rat recombinant GST-tagged DYRK1A using KKISGRLSPIMTEQ as substrate and [gamma32]-ATP after 30 mins by scintillation counting
# Summary of the method: (§1)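 GST fusion kinases expressed in E. coli and purified on glutathione-agarose; DYRK1A is rat, DYRK2 is human. Assay buffer A (25 mM Tris-HCl pH 7.5, 10 mM MgCl2, 1 mM EGTA, 1 mM DTT, 50 μg/mL heparin) plus 0.15 mg/mL BSA. Product captured on P81 paper, washed in 1% phosphoric acid, scintillation counted. Activity expressed as percent of uninhibited control.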
# Sus scrofa = organism: Sus scrofa; experiment: Inhibition of pig brain CK1 delta/epsilon using RRKHAAIGpSAYSITA as substrate at 10 uM
# Summary of the method: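 Native CK1δ/ε from porcine brain, assayed in 3-fold diluted buffer C with 25 μM CKS peptide substrate. 15 μM ATP final, 30 C. Activity is percent of uninhibited control after blank subtraction, with DMSO controls. Inhibitor tested over a range of concentrations up to 10 μM.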
# [2] = target: Dual specificity protein kinase CLK3 (Mus musculus, UniProt O35492); experiment: Inhibition of mouse recombinant GST-tagged CLK3 using GRSRSRSRSRSR as substrate
# Chain of Dual specificity protein kinase CLK3 (O35492 whole entry, the tested form may be a part): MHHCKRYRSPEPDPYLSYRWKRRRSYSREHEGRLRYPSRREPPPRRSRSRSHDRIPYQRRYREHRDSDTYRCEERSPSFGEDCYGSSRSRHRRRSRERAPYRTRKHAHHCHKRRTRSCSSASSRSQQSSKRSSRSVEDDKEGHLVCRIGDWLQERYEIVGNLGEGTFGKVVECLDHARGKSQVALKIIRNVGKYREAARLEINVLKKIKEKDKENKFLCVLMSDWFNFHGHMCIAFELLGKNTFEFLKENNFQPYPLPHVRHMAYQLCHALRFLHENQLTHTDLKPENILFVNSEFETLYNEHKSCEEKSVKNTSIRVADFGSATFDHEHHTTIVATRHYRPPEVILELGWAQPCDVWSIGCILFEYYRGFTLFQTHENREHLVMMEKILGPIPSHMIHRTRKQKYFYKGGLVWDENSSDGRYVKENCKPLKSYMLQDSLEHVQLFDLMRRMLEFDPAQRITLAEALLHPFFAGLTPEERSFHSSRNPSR
# Summary of the method: (§2)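 Mouse GST-fusion CLK1 or CLK3 expressed in E. coli. Assay buffer A (Tris-HCl pH 7.5, MgCl2, EGTA, DTT, heparin) plus 0.15 mg/mL BSA. RS peptide 1 μg/assay, 15 μM ATP final, 30 C. Blank subtracted; activity expressed as percent of activity without inhibitor. DMSO controls. Concentration range up to 10 μM.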
# [3] = target: Glycogen synthase kinase-3 alpha/beta (Sus scrofa); experiment: Inhibition of pig brain GSK-3alpha/beta
# [4] = target: Dual specificity protein kinase CLK1 (Mus musculus, UniProt P22518); experiment: Inhibition of mouse recombinant GST-tagged CLK1 using GRSRSRSRSRSR as substrate; summary of the method: as §2
# Chain of Dual specificity protein kinase CLK1 (P22518 whole entry): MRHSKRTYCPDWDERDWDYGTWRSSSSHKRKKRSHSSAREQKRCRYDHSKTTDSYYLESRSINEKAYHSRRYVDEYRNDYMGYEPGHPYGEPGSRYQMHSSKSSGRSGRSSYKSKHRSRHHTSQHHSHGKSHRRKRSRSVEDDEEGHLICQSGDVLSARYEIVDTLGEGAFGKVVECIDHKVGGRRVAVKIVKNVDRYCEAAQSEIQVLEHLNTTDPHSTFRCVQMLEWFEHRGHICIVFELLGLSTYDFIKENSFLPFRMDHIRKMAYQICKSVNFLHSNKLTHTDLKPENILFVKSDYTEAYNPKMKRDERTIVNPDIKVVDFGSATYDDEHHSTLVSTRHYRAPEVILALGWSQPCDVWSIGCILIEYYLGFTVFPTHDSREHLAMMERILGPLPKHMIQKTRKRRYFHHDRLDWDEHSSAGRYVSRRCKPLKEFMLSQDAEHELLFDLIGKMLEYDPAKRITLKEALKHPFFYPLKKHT
# [5] = target: T1, Dual specificity tyrosine-phosphorylation-regulated kinase 2 (Homo sapiens, UniProt Q92630); experiment: Inhibition of human recombinant GST-tagged DYRK2 using KKISGRLSPIMTEQ as substrate and [gamma32]-ATP after 30 mins by scintillation counting; summary of the method: as §1
# T1 sequence (Q92630 whole entry): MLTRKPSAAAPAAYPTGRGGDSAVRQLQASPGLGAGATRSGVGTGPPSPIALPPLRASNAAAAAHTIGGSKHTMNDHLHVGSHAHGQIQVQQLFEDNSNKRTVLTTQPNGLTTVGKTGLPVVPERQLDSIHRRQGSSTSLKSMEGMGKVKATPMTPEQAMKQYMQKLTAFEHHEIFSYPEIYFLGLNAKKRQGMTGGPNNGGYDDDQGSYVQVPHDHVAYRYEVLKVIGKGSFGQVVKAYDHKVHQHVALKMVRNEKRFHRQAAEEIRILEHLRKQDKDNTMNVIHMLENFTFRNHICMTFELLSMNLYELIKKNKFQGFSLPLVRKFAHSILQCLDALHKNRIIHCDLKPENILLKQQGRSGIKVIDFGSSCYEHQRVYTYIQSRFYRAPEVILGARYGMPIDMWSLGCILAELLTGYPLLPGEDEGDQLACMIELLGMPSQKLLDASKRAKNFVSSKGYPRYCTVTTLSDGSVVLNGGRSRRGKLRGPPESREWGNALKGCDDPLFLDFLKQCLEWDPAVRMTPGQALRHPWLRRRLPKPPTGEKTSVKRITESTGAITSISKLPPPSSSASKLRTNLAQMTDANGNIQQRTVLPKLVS
# [6] = tested on: Cyclin-dependent kinase 5/p25 (Homo sapiens); experiment: Inhibition of human recombinant CDK5/p25 at 10 uM
# [7] = target: Serine/threonine-protein kinase pim-1 (Homo sapiens, UniProt P11309); experiment: Inhibition of human recombinant Pim1
# Chain of Serine/threonine-protein kinase pim-1 (P11309 whole entry): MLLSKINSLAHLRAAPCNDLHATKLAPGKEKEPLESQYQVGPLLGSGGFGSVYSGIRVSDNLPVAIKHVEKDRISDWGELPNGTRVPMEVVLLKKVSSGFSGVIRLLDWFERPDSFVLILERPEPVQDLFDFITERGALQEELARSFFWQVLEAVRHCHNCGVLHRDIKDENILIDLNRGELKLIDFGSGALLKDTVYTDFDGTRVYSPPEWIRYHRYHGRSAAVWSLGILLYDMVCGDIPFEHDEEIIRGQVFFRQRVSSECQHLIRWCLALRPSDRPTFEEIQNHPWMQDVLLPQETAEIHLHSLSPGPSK
# Summary of the method: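 Kinase assayed in buffer C (25 mM Mops pH 7.2, 60 mM beta-glycerophosphate, 30 mM p-nitrophenylphosphate, 15 mM MgCl2, 5 mM EGTA, 1 mM DTT, 0.1 mM vanadate) with 1 mg/mL histone H1. DMSO controls.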
SMILES,IC50 [1] [nM],inhibition (Sus scrofa),IC50 [2] [µM],IC50 [4] [nM],IC50 [5] [nM],IC50 [7] [µM],IC50 [3] [µM],inhibition [6]
CC(C)CNC1=N/C(=C\c2ccc3c(c2)OCO3)C(=O)N1C,170,inactive,0.9,120,210,2,3.1,inactive
COc1ccc(NC2=N/C(=C\c3ccc4c(c3)OCO4)C(=O)N2C)cc1,240,inactive,> 10,450,510,4.1,0.7,inactive
O=C1NC(NCC2CC2)=N/C1=C\c1ccc2c(c1)OCO2,100,inactive,0.61,83,47,1.5,4.7,inactive
CCNC1=N/C(=C\c2ccc3c(c2)OCO3)C(=O)N1,410,inactive,3.7,400,160,3.1,2.4,inactive
CCCNC1=N/C(=C\c2ccc3c(c2)OCO3)C(=O)N1,240,inactive,2.2,130,120,2.5,7.3,inactive
CN1C(=O)/C(=C/c2ccc3c(c2)OCO3)N=C1NC1CCCC1,3700,inactive,> 10,140,6000,0.3,,
CCCCNC1=N/C(=C\c2ccc3c(c2)OCO3)C(=O)N1C,500,inactive,1.1,130,610,4.6,,
COCCNC1=N/C(=C\c2ccc3c(c2)OCO3)C(=O)N1C,570,inactive,3.1,73,770,> 10,,
CN1C(=O)/C(=C/c2ccc3c(c2)OCO3)N=C1NCCO,7000,inactive,> 10,120,10000,> 10,1.3,inactive
CN1C(=O)/C(=C/c2ccc3c(c2)OCO3)N=C1Nc1ccc2c(c1)OCO2,400,inactive,> 10,160,100,> 10,5.8,inactive
O=C1NC(Nc2ccc3c(c2)OCCO3)=N/C1=C\c1ccc2c(c1)OCO2,170,inactive,> 10,320,110,> 10,> 10,inactive
CCOC(=O)C(=O)NC1=N/C(=C\c2ccc3c(c2)OCO3)C(=O)N1C,6100,inactive,> 10,3100,6500,7,> 10,inactive
CN1C(=O)/C(=C/c2ccc3c(c2)OCO3)N=C1NCCCCCO,2100,inactive,7,140,2000,6.1,,
CCCNC1=N/C(=C\c2ccc3c(c2)OCO3)C(=O)N1C,540,inactive,1.2,310,550,4.5,,
CN1C(=O)/C(=C/c2ccc3c(c2)OCO3)N=C1NCCCO,280,inactive,3.9,233,470,6.5,,
CCNC1=N/C(=C\c2ccc3c(c2)OCO3)C(=O)N1C,580,inactive,2.1,170,640,7.2,16,inactive
CN1C(=O)/C(=C/c2ccc3c(c2)OCO3)N=C1NCCN1CCOCC1,1200,inactive,8,80,1600,6.2,4,inactive
CN1C(=O)/C(=C/c2ccc3c(c2)OCO3)N=C1NCc1ccccc1,380,inactive,0.94,200,560,3.7,> 10,inactive
CC(C)NC1=N/C(=C\c2ccc3c(c2)OCO3)C(=O)N1C,390,inactive,2,260,530,4,,
C=CCNC1=N/C(=C\c2ccc3c(c2)OCO3)C(=O)N1C,440,inactive,0.88,200,620,4.2,1.6,inactive
CN1C(=O)/C(=C/c2ccc3c(c2)OCO3)N=C1NCCN,910,inactive,5,190,710,3.1,0.91,inactive

# The next lines start with results.
IC50 [1] [nM],inhibition (Sus scrofa),IC50 [2] [µM],IC50 [4] [nM],IC50 [5] [nM],IC50 [7] [µM],SMILES,IC50 [3] [µM],inhibition [6]
96,inactive,0.52,60,60,1.2,O=C1NC(Nc2ccc(O)cc2)=N/C1=C\c1ccc2c(c1)OCO2,,
110,inactive,10,830,80,> 10,COc1ccc(NC2=N/C(=C\c3ccc4c(c3)OCO4)C(=O)N2)cc1,,
66,inactive,0.36,170,40,5,O=C1NC(Nc2ccc3c(c2)OCO3)=N/C1=C\c1ccc2c(c1)OCO2,,
310,inactive,4.6,84,460,2.6,CN1C(=O)/C(=C/c2ccc3c(c2)OCO3)N=C1Nc1ccccc1,,
440,inactive,3.9,1000,1100,4,CN1C(=O)/C(=C/c2ccc3c(c2)OCO3)N=C1Nc1ccc(O)cc1,,
3100,inactive,> 10,2400,5100,> 10,CC(=O)NC1=N/C(=C\c2ccc3c(c2)OCO3)C(=O)N1C,,
2100,inactive,3.2,770,2200,3.5,CNC1=N/C(=C\c2ccc3c(c2)OCO3)C(=O)N1C,,
3200,inactive,> 10,230,3300,0.59,CN1C(=O)/C(=C/c2ccc3c(c2)OCO3)N=C1NCc1ccc2c(c1)OCO2,,
170,inactive,> 10,320,61,9,Cc1ccc(NC2=N/C(=C\c3ccc4c(c3)OCO4)C(=O)N2)cc1,,

# — ChEMBL document CHEMBL1800025 (J Med Chem, 2011)
